Screens as filed in PubChem.
TRPC4 potent: allosterically enhances the mouse TRPC4 cation channel | Q9QUQ5 | HEK293 TRPC4beta/mu-opioid, DAMGO EC20, Fluo-4 Ca2+ flux; active compounds read high | B-score at 10 µM | hit rate 0.42% among 310,000;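 active means B-score of calcium response area above 5 SD of library B-scores, with initial fluorescence ratio within 5 SD of library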;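 further: B-score of integrated fluorescence ratio over time as area under calcium response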
TRPC6 inhibitor: mouse TRPC6 channel inhibition | HEK293-TRPC6, membrane potential dye, ACh-evoked depolarization; active compounds read low | B-score at 10 µM | hit rate 1.1% among 310,000;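 active means B-score under library mean minus 3 SD, initial fluorescence not abnormally high, positive integrated signal ratio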;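 further: B-score derived from integrated fluorescence ratio over the kinetic read; more negative B-score means stronger inhibition of depolarization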
Target sequence (Q61143 whole entry, looked up): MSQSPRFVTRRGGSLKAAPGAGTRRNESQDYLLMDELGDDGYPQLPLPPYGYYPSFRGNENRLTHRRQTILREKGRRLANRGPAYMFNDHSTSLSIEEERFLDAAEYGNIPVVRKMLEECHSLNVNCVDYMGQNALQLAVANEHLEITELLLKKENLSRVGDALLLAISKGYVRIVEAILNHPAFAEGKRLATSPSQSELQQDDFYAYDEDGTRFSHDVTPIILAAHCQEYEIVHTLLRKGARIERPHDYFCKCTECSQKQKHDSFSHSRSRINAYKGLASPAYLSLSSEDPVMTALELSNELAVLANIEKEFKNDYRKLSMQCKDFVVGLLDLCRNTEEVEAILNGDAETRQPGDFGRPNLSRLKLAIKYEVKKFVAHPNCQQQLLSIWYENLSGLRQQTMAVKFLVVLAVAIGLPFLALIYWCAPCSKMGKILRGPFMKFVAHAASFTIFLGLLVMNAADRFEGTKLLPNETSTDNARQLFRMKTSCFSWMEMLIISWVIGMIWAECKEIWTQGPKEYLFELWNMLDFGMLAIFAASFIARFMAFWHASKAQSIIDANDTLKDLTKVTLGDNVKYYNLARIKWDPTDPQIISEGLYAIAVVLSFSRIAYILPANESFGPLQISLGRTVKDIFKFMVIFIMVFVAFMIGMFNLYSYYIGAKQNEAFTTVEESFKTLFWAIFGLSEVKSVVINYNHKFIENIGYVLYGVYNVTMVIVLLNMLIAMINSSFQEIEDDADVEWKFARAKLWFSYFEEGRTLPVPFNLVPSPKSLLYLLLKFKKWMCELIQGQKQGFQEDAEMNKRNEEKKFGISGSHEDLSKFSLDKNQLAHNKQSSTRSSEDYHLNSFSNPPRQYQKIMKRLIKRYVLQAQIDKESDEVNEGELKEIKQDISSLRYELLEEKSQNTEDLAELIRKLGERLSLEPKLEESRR
TRPC4 block: TRPC4 (mouse) channel inhibition; AID 2247; B-score at 10 µM; Q9QUQ5; hit rate 0.39% among 300,000; HEK293 TRPC4beta/mu-opioid, DAMGO-evoked Fluo4 calcium flux; active compounds read low;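 active means B-score over 3 SD under the library average, no early fluorescence shift, positive overall ratio signal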
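material = TRPC4beta/mu-opioid receptor HEK293 cell line | probe or stimulus = sequential submaximal and maximal DAMGO stimulation | compound dosing = one concentration per compound | measured by = Fluo4 Ca2+ flux fluorescence | evaluation = integrated fluorescence ratio relative to baseline, converted to per-well B score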
TRPC4 act: opens the mouse TRPC4 cation channel. hit rate 0.49% among 310,000. HEK293 TRPC4beta/mu-opioid, Fluo4 calcium fluorescence; active compounds read high. AID 2237. Q9QUQ5. B-score at 10 µM;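 active means B-score above 5 SD of library B-scores, and initial fluorescence ratio not above library mean plus 5 SD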;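 further: positive B-score marks a calcium rise read as TRPC4 activation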
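Material: HEK293 stable line with TRPC4beta plus mu-opioid receptor; technique: Fluo4 calcium-sensitive dye fluorescence, kinetic, 1 Hz baseline; timing: Fluo4 dye loading 45 min at room temperature, 110 s recording; controls: assay buffer as low control, maximal DAMGO as high control; read-out: integrated baseline-normalised fluorescence ratio, converted to per-well B score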
TRPC6 act: mouse TRPC6 channel activation; B-score at 10 µM; AID 2550; HEK293-TRPC6 membrane potential dye fluorescence; active compounds read high; hit rate 0.13% among 310,000;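 active means B-score of the integrated fluorescence ratio above library mean plus 3 SD, and starting fluorescence ratio within library mean plus 5 SD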;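 further: higher score means more depolarization so channel activation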
TRPC4 spec 2: second selectivity test of TRPC6 inhibitors: effect on mouse TRPC4; hit rate 42% among 920; AID 2776; shares compounds with TRPC6 inhibitor; inhibition, % at 10 µM; HEK293 TRPC4/MOR, membrane potential dye fluorescence; channel activated by saturating DAMGO dose;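 active means compounds whose fluorescence signal differed from control wells by over 3 SD, either direction, in both duplicate plates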
TRPC4 spec: tests whether TRPC6 inhibitors also affect mouse TRPC4. shares compounds with TRPC6 inhibitor. HEK293 TRPC4/mu-opioid, membrane potential fluorescence. activity change, negative = inhibition, % at 10 µM. hit rate 61% among 920. AID 2777;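 active means rise or fall in signal beyond 3 SD of buffer-only wells in both replicate plates, either sign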;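 further: integrated kinetic ratio of fluorescence range over baseline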
HEK293 MPD ctr 2-1: parental HEK293 nonspecific activity of TRPC6 inhibitors, second screen; shares compounds with TRPC6 inhibitor; parental HEK293 membrane potential dye fluorescence; maximal acetylcholine challenge after compound addition; signal change vs control, % at 10 µM; hit rate 31% among 920;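 active means membrane potential signal moving either way by over 3 SD of the maximum-effect control, in both duplicate plates, meaning non-specific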
HEK293 MPD ctr-1: parental HEK293 nonspecific activity of TRPC6 inhibitors; hit rate 60% among 920; membrane potential signal change, % at 10 µM; AID 2780; shares compounds with TRPC6 inhibitor; parental HEK293 membrane potential dye fluorescence;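 active means membrane potential signal shifting up or down by more than 3 SD of buffer-only wells, on both duplicate plates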
HEK293 MPD ctr-2: parental HEK293 nonspecific activity of TRPC6 modulators; shares compounds with TRPC6 inhibitor; membrane potential dye fluorescence; membrane potential signal change, % at 10 µM; hit rate 51% among 2,400;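 active means membrane potential signal moves up or down beyond 5 SD from buffer-only wells, on both duplicate plates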
HEK293 MPD ctr 2-2: parental HEK293 nonspecific activity of TRPC6 modulators, second screen. shares compounds with TRPC6 inhibitor. membrane potential dye fluorescence; after compound, maximal acetylcholine stimulation. inhibition, % at 10 µM. AID 488926. hit rate 14% among 2,400;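 active means membrane potential signal drops by more than 5 SD from the mean control signal, in both duplicate plates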;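 further: plate controls were acetylcholine ECmax control wells for no effect and buffer only wells for full effect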
TRPC4 ctr mod: selectivity of TRPC6 modulators against mouse TRPC4; shares compounds with TRPC6 inhibitor; HEK293 TRPC4/mu-opioid, membrane potential fluorescence; percent change from control (negative = decrease, positive = increase), % at 10 µM; hit rate 69% among 2,400; AID 488927;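 active means membrane potential signal moved up or down beyond 5 SD of buffer control wells, in both duplicate plates, actives on both sides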;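 further: plate controls were assay buffer wells for no effect and DAMGO maximal-effect wells for full effect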
TRPC4 ctr inh 2: second check of whether TRPC6 modulators also affect mouse TRPC4; HEK293 TRPC4/mu-opioid, membrane potential dye fluorescence; stimulated with maximal-effect DAMGO; AID 488928; shares compounds with TRPC6 inhibitor; hit rate 55% among 2,400; inhibition, % at 10 µM;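 active means drop in membrane potential signal beyond 5 SD of the control wells in both duplicate plates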;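 further: TRPC4 counter screen for TRPC6 hits run under conditions tuned for TRPC6 not TRPC4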
TRPC6 inh conf: confirmation of mouse TRPC6 inhibitors; shares compounds with TRPC6 inhibitor; hit rate 43% among 3,300; inhibition, % at 10 µM; HEK293-TRPC6, membrane potential dye, ACh-evoked depolarization;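 active means fluorescence ratio falls more than 5 SD below the full-stimulation control mean, in both duplicate runs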;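 further: integrated fluorescence ratio of peak minus minimum over baseline after agonist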
TRPC6 act conf: mouse TRPC6 activator confirmation | shares compounds with TRPC6 inhibitor | HEK293-TRPC6 membrane potential dye fluorescence, FDSS | activation, % at 10 µM | hit rate 11% among 2,800;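 active means ratio signal rise beyond 5 SD above unstimulated control wells' mean, seen in both duplicate runs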;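 further: plate controls were buffer EC0 wells for no effect and acetylcholine ECmax response for full effect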
Starred values were filed as active, the others as inactive; i = inactive; . = no result given. Sampled rows, rich in hits. Any-hit rate of the full collection: about 2.3%.

SMILES	TRPC4 potent	TRPC6 inhibitor	TRPC4 block	TRPC4 act	TRPC6 act	HEK293 MPD ctr-2	HEK293 MPD ctr 2-2	TRPC4 ctr mod	TRPC4 ctr inh 2	TRPC6 inh conf	TRPC6 act conf	others
COCCNC(=O)c1ccc2c(Cl)c3c(nc2c1)CCC3	i	i	i	i	i	.	.	.	.	.	.
O=C(Nc1scc(-c2ccc(Br)cc2)c1C(=O)O)c1ccccc1F	i	-5.26*	i	i	i	i	i	i	39.5%*	54.0%*	i
CN(C)S(=O)(=O)c1ccc(C(=O)NCCSc2ccccc2)cc1	i	i	i	i	i	.	.	.	.	.	.
C/C(CC(=O)N(C(C)C)C(C)C)=N\NC(=O)COc1ccc(Br)cc1Br	i	i	i	i	i	.	.	.	.	.	.
Cc1c(CN(C)C)c2c(n1C)C(=O)c1ccc(Br)cc1-2	i	-11*	i	i	i	-177.5%*	67.0%*	-31.5%*	59.0%*	66.5%*	i
O=c1c2cc(Cl)ccc2nc(-c2ccccc2)n1O	i	i	i	i	i	.	.	.	.	.	.
Cc1ccc[n+](CC(=O)c2ccc(Br)cc2)c1C	i	i	i	i	i	.	.	.	.	.	.
O=c1c2ccccc2nc(SCCN2CCCCC2)n1CCc1ccccc1	i	-7.85*	i	i	i	.	.	.	.	67.8%*	i	TRPC4 spec 2=41.5%*;TRPC4 spec=i;HEK293 MPD ctr 2-1=i;HEK293 MPD ctr-1=i
CN(C)CCCNc1ccc(-c2nn(C)c(=O)c3ccccc23)cc1[N+](=O)[O-]	i	-7.92*	i	i	i	.	.	.	.	i	i	TRPC4 spec 2=44.0%*;TRPC4 spec=-26.2%*;HEK293 MPD ctr 2-1=i;HEK293 MPD ctr-1=-243.5%*
CC(=O)c1ccc(-n2nncc2-c2ccc([N+](=O)[O-])cc2)cc1	i	i	i	i	i	.	.	.	.	.	.
Cc1ccc(CN2CCSc3ccc(C(=O)NCCCN4CCOCC4)cc32)cc1	i	i	i	i	i	.	.	.	.	.	.
C=CCOc1cccc(C2C(C(=O)c3cc4ccccc4o3)=C(O)C(=O)N2c2cc(C)on2)c1 (stereo not given)	i	i	i	i	i	.	.	.	.	.	.
CNC(=O)N(O)C1N(/N=C/c2ccc(C)cc2)C(=S)SC1(C)C (stereo not given)	i	i	i	i	i	.	.	.	.	.	.
O=C1C(NS(=O)(=O)c2ccc(Br)cc2)=C(N2CCCCC2)C(=O)c2ccccc21	i	-6.32*	i	i	i	i	i	-19.5%*	72.5%*	i	i
Cc1c(Br)c([N+](=O)[O-])nn1C(C)C(=O)N1CCc2ccccc2C1 (stereo not given)	i	-5.98*	i	i	i	i	93.0%*	19.0%*	i	80.0%*	i
OCC(O)/C=N/Nc1nc(N2CCCCC2)nc(N2CCCCC2)n1 (stereo not given)	i	i	i	i	i	.	.	.	.	.	.
CCNC(=O)/C(C#N)=C/c1c(N2CCN(c3ccc(OC)cc3)CC2)nc2c(C)cccn2c1=O	i	i	i	i	i	.	.	.	.	.	.
COc1cc(/C=C2\SC(=O)N(CCN)C2=O)ccc1OS(=O)(=O)c1cc(C)ccc1C	i	-7.22*	i	i	i	.	.	.	.	i	i	TRPC4 spec 2=i;TRPC4 spec=i;HEK293 MPD ctr 2-1=i;HEK293 MPD ctr-1=i
COc1ccc(S(=O)(=O)NC(C)C(=O)Nc2ccc3c(c2)OCCO3)cc1OC (stereo not given)	i	-6.1*	i	i	i	i	i	i	i	i	i
O=C(O)c1ccc(NC(=S)NC(=O)c2ccc(-c3ccc(Br)cc3)o2)cc1	i	i	i	i	i	.	.	.	.	.	.
COc1cc2nc(Nc3cccc(F)c3)nc(N)c2cc1OC	i	-6.47*	i	i	i	i	i	i	47.0%*	52.0%*	i
CCOc1ccc(-n2c(-c3ccc(Cl)cc3)c[n+]3c2SCC3)cc1	i	-7.35*	-6*	i	i	-71.0%*	80.0%*	i	35.5%*	42.5%*	i
CN(C)c1cc[n+](CC(=O)Nc2ccc(Oc3ccccc3)cc2)cc1	i	-6.27*	i	i	i	i	i	-10.5%*	i	i	i
C=C(C)CSc1nc2sc3c(c2c(=O)n1C1CCCCC1)CCN(C)C3	i	-7.53*	i	i	i	i	i	-20.0%*	i	i	i
c1ccc(-c2nc3c(ccc4ccccc43)[nH]2)nc1	i	-6.24*	i	i	i	i	i	-9.0%*	28.0%*	i	i
Cc1ccc(C(=O)OCCN(C)Cc2ccccc2)cc1	i	i	i	i	i	.	.	.	.	.	.
COCCSc1nc(N)c2c3c(sc2n1)CN(C)CC3	i	-9.43*	i	i	i	-148.5%*	i	-29.0%*	30.0%*	i	i
Cc1cc(-n2cccn2)ccc1CN1CCN(C2CCCC2)C(CCO)C1 (stereo not given)	i	-9.67*	i	i	i	.	.	.	.	62.5%*	.	TRPC4 spec 2=i;TRPC4 spec=8.4%*;HEK293 MPD ctr 2-1=19.5%*;HEK293 MPD ctr-1=9.2%*
Cc1cc(NCCCCO)n2c(nc3ccccc32)c1C#N	i	i	i	i	i	.	.	.	.	.	.
